# NLRP3 yeast inh: NALP3 inflammasome inhibitors in reconstituted yeast, primary screen, luminescence, uHTS; AID 2825, 2010; 330,000 compounds, 0.39% hits; inhibition, % at 10 µM; Yeast reconstituted NLRP3/ASC/caspase-1, beta-gal luminescence, 24 h;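 active = inhibition of 50% or more; inactive = inhibition below 50%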;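 note: plate controls were induced DMSO wells for no effect and uninduced yeast grown without galactose for full effect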
# Mot1-301 SUMO: yeast Mot1-301 growth rescue at high temperature, primary screen, SUMOylation pathway inhibitor project, S. cerevisiae, ATP luminescence, 38.5C. S. cerevisiae Mot1-301 growth rescue; percent above DMSO median, 100 means doubled. growth rescue, % at 18.8 µM. 320,000 compounds, 1% hits;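 active = every valid replicate shows activation above 250% relative to neutral control wells; inactive = the rest, any valid replicate at or below 250%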;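 note: OY570 slx delta 5 strain wells were the positive control but not used for scaling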
# PolyA inhibitor: polyadenylation inhibitors in yeast reporter cells, primary screen, luminescence, S. cerevisiae. S. cerevisiae SKY197-pL101 polyadenylation reporter, beta-gal luminescence; efflux-impaired pdr1/pdr3 knockout yeast; score 100 = 6 SD above DMSO. activity score, % at 12 µM. 300,000 compounds, 0.02% hits;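 active = lowest replicate activity score at least 50, where 100 means six control SD above control mean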;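 note: yeast exposed to compound for 9 h at 30 °C; higher score means more reporter readthrough which indicates perturbed polyadenylation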
# NALP1 yeast inh: NALP1 inflammasome inhibitors in reconstituted yeast, colorimetric, S. cerevisiae, triplicate retest; AID 2071, 2009; inhibition, % at 10 µM; 280,000 compounds, 0.61% hits; S. cerevisiae NALP1/ASC/caspase-1 growth, X-gal OD620, 72 h; in the data active = inhibition mostly above about 24%, no sharp cut-off; inactive = mostly below about 32%
# IMP-1 inh: IMP-1 metallo-beta-lactamase inhibitors, primary screen, biochemical, epi-absorbance readout, Pseudomonas aeruginosa enzyme | metallo-beta-lactamase IMP-1 (Pseudomonas aeruginosa) | purified IMP-1, nitrocefin hydrolysis, epi-absorbance fluorescence | inhibition, % at 5.6 µM | 290,000 compounds, 0.45% hits;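 active = inhibition above the mean plus 3 SD of all compounds in the same screening run, cut at about 4.5% in these data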;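 note: 0% = IMP-1 with DMSO and 100% = DMSO wells lacking enzyme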
#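 System: Purified recombinant IMP-1 metallo-beta-lactamase enzyme | Measured by: Fluorescence quenching readout, ex 480/em 530 nm | Replication: Singlicate | Incubation: 15 min preincubation plus 25 min reaction at 25 °C | Evaluation: Percent inhibition from optical density relative to buffer-blank wells | Benchmarks: DMSO with and without IMP-1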
# VIM-2 inhibitor: VIM-2 metallo-beta-lactamase inhibitors, primary screen, biochemical, epi-absorbance readout, Pseudomonas aeruginosa enzyme; purified VIM-2, nitrocefin hydrolysis, epi-absorbance fluorescence; inhibition, % at 5.6 µM; 290,000 compounds, 0.89% hits; AID 1527, 2009;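 active = inhibition above the mean of all tested compounds plus 3 SD, cutoff set per screening run, cut at about 7.5% in these data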;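 note: red hydrolysis product quenches plate fluorescence so inhibitors raise well fluorescence; 0% = enzyme with DMSO and 100% = DMSO without enzyme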
# * hit, by the source's call; x = no result given; + = active, no number. The list is not random: actives were taken first. Their share in the collection is about 2.9%.
SMILES,NLRP3 yeast inh,Mot1-301 SUMO,PolyA inhibitor,NALP1 yeast inh,IMP-1 inh,VIM-2 inhibitor
COc1ccccc1C(c1nnnn1CCc1ccccc1)N1CCCCCC1 (stereo not drawn),9.4,9.6,6.6,-5.3,24.3*,2.1
O=C(COC(=O)/C=C/c1ccccc1)NNC(=O)c1ccc([N+](=O)[O-])cc1,10.2,-1.2,11.4,x,x,x
O=c1oc2c(O)cccc2cc1-c1nc2ccccc2[nH]1,-7.0,-4.3,-1.3,4.0,7.2*,6.4
CCOC(=O)/C=c1\s/c(=C\c2ccc3c(c2)OCCO3)c(=O)n1CC(=O)NCC1CCCO1 (stereo not drawn),-4.2,387.0,-5.1,8.0,4.7*,3.1
CN1CCC2(CC1)Nc1nc(SCc3ccc(Cl)cc3)nn1C1=C2CN(C)CC1,28.5,-5.5,-4.5,17.1,-0.3,9.5*
O=C(NCCc1ccccc1)/C(=C\c1ccccc1)NC(=O)c1ccco1,6.2,-15.7,3.8,-0.6,-2.6,-1.2
CCOc1ccc(C(=O)C(CCC(CN(C)C)C(=O)c2ccc(OCC)cc2)CN(C)C)cc1 (stereo not drawn),x,x,-4.2,47.6*,-4.8,-1.9
CCN(CC)CCNc1nc(SC)nc2sc3c(c12)CCN(C)C3,2.3,-11.3,6.8,10.2,-0.2,10.6*
COC(=O)C1CCN(C(=O)COC(=O)CNC(=O)c2ccc(Cl)cc2Cl)CC1,3.1,-18.2,x,x,x,x
O=C(NCCN1CCCC1=O)C1CCC(=O)N(CCc2ccc(Cl)cc2)C1 (stereo not drawn),-10.0,84.6,-3.7,32.5*,-0.6,-2.2
COc1ccc(CNC(=O)CN(C)S(=O)(=O)c2ccc3c(c2)OCCO3)cc1OC,-4.5,-0.6,x,x,x,x
O=C1CS/C(=N\N=C\c2ccco2)N1c1ccccc1,20.2,-6.3,10.7,7.8,-2.6,-3.1
COc1ccc(-c2csc(-c3ccccc3)n2)c(OC)c1,14.9,14.7,-11.6,9.0,-2.3,-3.0
Cc1cc(C)c2c(=O)n(CC(=O)NCCCN3CCOCC3)sc2n1,14.5,352.5*,0.7,x,-2.7,-3.8
OC(CNCCc1ccc(C(F)(F)F)cc1)COc1cccc2ccccc12 (stereo not drawn),27.9,-33.1,-1.2,102.8*,-2.6,-2.8
COc1ccccc1OCC(=O)N/N=C1/SCC(=O)N1Cc1ccccc1,11.0,354.4*,10.2,11.9,-0.4,-3.0
CCCCCCCCCCOC(=O)Cn1c(COc2ccc(Cl)cc2)[n+](C)c2ccccc21,18.1,-58.2,-32.9,60.6*,-4.0,-1.0
COc1ccc(C(=O)c2coc3c2C(=O)C(=O)c2ccccc2-3)cc1,24.6,-72.3,3.4,9.8,12.0*,5.1
O=C(O)C1C2CCC(O2)C1C(=O)Nc1cccc(Cl)c1 (stereo not drawn),7.2,92.9,4.5,17.0,-2.5,-2.1
CC(Sc1nnc(-c2ccco2)n1C)C(=O)N1C(C)CCCC1C (stereo not drawn),22.3,-8.9,-6.1,36.5*,-3.0,-0.6
CC12CCC(c3nnc(SCc4ccc(Cl)cc4)nc31)C2(C)C (stereo not drawn),-8.2,-5.5,-8.4,-46.1,1.2,-1.5
CCOC(=O)c1ccc(N2C(=O)CC(Sc3nnc(C)s3)C2=O)cc1 (stereo not drawn),28.2,37.1,23.2,39.6*,-2.8,-1.8
Cc1ccc(NC(=O)CSCC(=O)N(CCC(C)C)c2c(N)n(Cc3ccccc3)c(=O)[nH]c2=O)cc1,28.6,x,x,x,x,x
CN1CCN(C(=O)c2ccc3c(=O)n(Cc4ccco4)c(=S)[nH]c3c2)CC1,9.2,9.8,-7.7,-7.7,-0.7,8.3*
Cc1cc(Nc2ccc3c(c2)OCCO3)c2cc(Cl)ccc2n1,17.4,-5.1,6.6,37.1,0.4,8.2*
O=C(/C=C/c1ccccc1)NCC1(c2ccccc2)CCOCC1,8.2,-18.6,7.7,x,-2.5,-2.2
COc1ccc(N(CC(C)C)S(=O)(=O)c2nnc(NC(=O)c3ccco3)s2)cc1,-7.5,-6.2,6.2,18.2,0.7,-3.2
Cc1cc(N2C(=O)C(O)=C(C(=O)c3ccc(C)o3)C2c2cccc(Oc3ccccc3)c2)no1 (stereo not drawn),17.1,17.3,8.4,37.9*,-0.7,-1.5
Cc1sc(N)nc1-c1ccc2c(c1)OCCO2,18.8,20.6,-6.3,12.8,-2.9,-2.5
CCn1c(=O)c2cc(C(=O)Nc3ccc(OC)cc3OC)sc2c2ccccc21,-10.6,+,-4.9,x,-1.2,0.1
